Calls of active or inactive are those of the source. The calls are words filed in the database; no cut-off is given here.
Tests used:
Carboxypeptidase B [1] = target: T1, Carboxypeptidase B (Sus scrofa, UniProt P09955); test: Inhibition of pig pancreatic carboxypeptidase B using Hip-Arg as substrate incubated for 10 mins prior to substrate addition measured after 30 mins by spectrophotometric analysis in presence of dithiothreitol
T1 sequence (P09955 whole entry): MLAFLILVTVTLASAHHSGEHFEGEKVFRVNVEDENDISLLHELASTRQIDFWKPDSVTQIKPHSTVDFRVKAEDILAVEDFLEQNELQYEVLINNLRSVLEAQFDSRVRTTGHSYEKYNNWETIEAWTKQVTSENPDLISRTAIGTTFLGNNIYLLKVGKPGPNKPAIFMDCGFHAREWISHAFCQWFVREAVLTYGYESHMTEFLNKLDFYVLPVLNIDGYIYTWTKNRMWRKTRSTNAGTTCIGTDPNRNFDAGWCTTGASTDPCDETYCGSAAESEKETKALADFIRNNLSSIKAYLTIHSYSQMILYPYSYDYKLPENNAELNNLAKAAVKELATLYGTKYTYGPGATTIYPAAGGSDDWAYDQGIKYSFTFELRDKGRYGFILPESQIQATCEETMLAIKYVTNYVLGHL
In short: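 Porcine pancreatic CPB at 20 U/L preincubated with compounds for 10 min at 25 °C. Then Hip-Arg (3.2 mM stock) in 0.1 M Tris pH 7.6 with 10 μM DTT final, for 30 min at 25 °C. Stopped with PIPES/Tween 20, cyanuric acid colour, absorbance at 405 nm. IC50 from sigmoidal inhibition curves.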

[2] = Inhibition of human carboxypeptidase N using Hip-Lys as substrate incubated for 10 mins prior to substrate addition measured after 30 mins by spectrophotometric analysis
In short: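 Human plasma CPN (50 U/L) preincubated with compound at 37 °C for 10 min, then Hip-Lys (3.2 mM stock) added in 0.1 M Tris-HCl pH 7.6 (±10 μM DTT) for 30 min at 37 °C. Stopped with PIPES/Tween 20 buffer; cyanuric acid colour read at 405 nm; IC50 from sigmoidal inhibition curves.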

Carboxypeptidase B2 [3] = target: T2, Carboxypeptidase B2 (Homo sapiens, UniProt Q96IY4); test: Inhibition of human activated TAFI using Hip-Arg as substrate incubated for 10 mins prior to substrate addition measured after 30 mins by spectrophotometric analysis in presence of dithiothreitol
T2 sequence (Q96IY4 whole entry): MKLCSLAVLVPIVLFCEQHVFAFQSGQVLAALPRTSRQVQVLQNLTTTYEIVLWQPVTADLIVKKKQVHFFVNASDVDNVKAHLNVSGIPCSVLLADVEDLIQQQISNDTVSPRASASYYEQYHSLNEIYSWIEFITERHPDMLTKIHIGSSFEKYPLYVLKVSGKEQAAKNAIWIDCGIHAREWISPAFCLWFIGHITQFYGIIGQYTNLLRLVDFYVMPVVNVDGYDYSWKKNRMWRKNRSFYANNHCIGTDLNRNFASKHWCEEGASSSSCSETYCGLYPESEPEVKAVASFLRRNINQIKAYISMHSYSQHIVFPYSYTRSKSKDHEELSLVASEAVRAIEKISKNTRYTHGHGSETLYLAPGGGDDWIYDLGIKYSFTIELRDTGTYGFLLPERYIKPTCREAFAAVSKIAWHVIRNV
In short: (§1)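 TAFI purified from human plasma, pre-mixed with 300 ng/mL thrombomodulin (25 °C, 3 min), then activated with 3 U/mL thrombin (25 °C, 30 min). 20 U/L TAFIa preincubated with compounds for 10 min at 25 °C. Hip-Arg (3.2 mM stock) in 0.1 M Tris pH 7.6, with or without 10 μM DTT final, for 30 min at 25 °C. Stopped with PIPES/Tween 20, cyanuric acid colour read at A405. IC50 taken from sigmoidal curves.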

Carboxypeptidase B [4] = target: T1, Carboxypeptidase B; test: Inhibition of pig pancreatic carboxypeptidase B using Hip-Arg as substrate incubated for 10 mins prior to substrate addition measured after 30 mins by spectrophotometric analysis
Carboxypeptidase B2 [5] = target: T2, Carboxypeptidase B2; test: Inhibition of human activated TAFI using Hip-Arg as substrate incubated for 10 mins prior to substrate addition measured after 30 mins by spectrophotometric analysis; in short: as §1
[6] = Inhibition of human carboxypeptidase N using Hip-Lys as substrate incubated for 10 mins prior to substrate addition measured after 30 mins by spectrophotometric analysis in presence of dithiothreitol
In short: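 Human plasma carboxypeptidase N at 50 U/L preincubated with compounds for 10 min at 37 °C. Then Hip-Lys (3.2 mM stock) in 0.1 M Tris pH 7.6 buffer with DTT, for 30 min at 37 °C. Stopped with PIPES/Tween 20, cyanuric acid colour, A405. IC50 from sigmoidal inhibition curves.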

[7] = Selectivity ratio of IC50 for pig pancreatic carboxypeptidase B to IC50 for human activated TAFI
Homo sapiens = species: Homo sapiens; test: Selectivity ratio of IC50 for human carboxypeptidase N to IC50 for human activated TAFI
[8] = target: T3, Carboxypeptidase B2 (Homo sapiens) (UniProt Q96IY4); test: Inhibition of human activated TAFI using Hip-Arg as substrate at 10 uM incubated for 10 mins prior to substrate addition measured after 30 mins by spectrophotometric analysis
T3 sequence (whole entry): T2 sequence (Q96IY4 whole entry)
In short: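 Plasma-purified human TAFI activated with thrombomodulin (25 °C, 3 min), then thrombin (25 °C, 30 min). TAFIa (20 U/L) preincubated with compound at 25 °C for 10 min. Hip-Arg substrate (3.2 mM stock) added in 0.1 M Tris-HCl pH 7.6 with or without 10 μM DTT, 30 min at 25 °C. Stopped with PIPES/Tween 20; cyanuric acid colour read at 405 nm; IC50 from sigmoidal curves.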

| SMILES | IC50 (Carboxypeptidase B [1]) [µM] | IC50 [2] [µM] | IC50 (Carboxypeptidase B2 [3]) [nM] | IC50 (Carboxypeptidase B [4]) [µM] | IC50 (Carboxypeptidase B2 [5]) [µM] | IC50 [6] [µM] | Ratio IC50 [7] | Ratio IC50 (Homo sapiens) | inhibition [8] |
| --- | --- | --- | --- | --- | --- | --- | --- | --- | --- |
| NCCCCCC(C[Se][Se]CC(CCCCCN)C(=O)O)C(=O)O (stereo not given) | 0.0011 | > 3800 | 2 | 110 | > 3800 | 0.0086 | – | – | – |
| CCOC(=O)C(C[Se]C(=O)CC)Cc1cnc(N)c(Cl)c1 (stereo not given) | 130 | > 3800 | 2600 | > 3800 | > 3800 | > 3800 | 3 | – | – |
| CC(=O)SCC(CCCCCN)C(=O)O (stereo not given) | – | 160 | – | 1.4 | 3.8 | – | – | 40 | – |
| Nc1ncc(CC(C[Se][Se]CC(Cc2cnc(N)c(Cl)c2)C(=O)O)C(=O)O)cc1Cl (stereo not given) | 0.0015 | > 3800 | 0.025 | 370 | 3.3 | > 3800 | 3 | – | – |
| CCOC(=O)C(CCCCCN)CSC(C)=O (stereo not given) | – | > 3800 | – | 19 | 310 | – | – | – | – |
| CCOC(=O)C(CCCCCN)C[Se]C(=O)CC (stereo not given) | 0.033 | 14 | 30 | 910 | 1.4 | 0.16 | – | – | – |
| CCOC(=O)C(C[Se]C(=O)CC)Cc1ccc(N)nc1 (stereo not given) | 2.5 | 15 | 890 | > 3800 | 180 | 1.7 | 3 | – | – |
| NCCCCCC(C[Se]C(=O)CCc1ccccc1)C(=O)O (stereo not given) | 0.0032 | 1.7 | 5.3 | 1.4 | 2 | 0.014 | – | – | – |
| NCCCCCC(C[Se]C(=O)CCCc1ccccc1)C(=O)O (stereo not given) | 0.0032 | 6 | 4.1 | 1.5 | 1.6 | 0.016 | – | – | – |
| CCOC(=O)C(CS)CCCCCN (stereo not given) | – | 25 | – | 260 | 62 | – | – | 0.4 | – |
| O[C@@H](CS)[C@@H](O)CS | – | – | – | – | – | – | – | – | inactive |
| CC(C)[C@H](NC(=O)CCc1ccccc1)P(=O)(O)C[C@@H](CCCCCN)C(=O)O | – | 6.7 | – | 0.0049 | 0.0055 | – | – | – | – |
| NCCCCCC(CS)C(=O)O (stereo not given) | – | 1.4 | – | – | 0.034 | – | – | – | – |
| Nc1ccc(CC(C[Se][Se]CC(Cc2ccc(N)nc2)C(=O)O)C(=O)O)cn1 (stereo not given) | 0.00019 | 4.2 | 0.0022 | 0.28 | 0.2 | 0.00029 | 3 | – | – |
| CCC(=O)[Se]CC(CCCCCN)C(=O)O (stereo not given) | 0.0011 | 2 | 1.1 | 1.9 | 0.76 | 0.018 | – | – | – |

— ChEMBL document CHEMBL2163288, “Design and characterization of a selenium-containing inhibitor of activated thrombin-activatable fibrinolysis inhibitor (TAFIa), a zinc-containing metalloprotease” (J Med Chem, 2012)
